Assay results as given in PubChem BioAssay AID1483 (NMMLSC, 2009).
The list shows a part of the results. A number with no mark means an inactive call. The source made the active and inactive calls.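 The calls were made as follows: active = fluorescence beyond the plate control mean plus 3 SD, with a fluorescence-to-maximum score over 2 (cut at about 25 in these data); inactive = the rest.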

experiment: green-channel fluorescence of compounds in CCRF-Adr cells – cell-based, 488/530 nm, flow cytometry, artefact control for ABC transporter inhibitor project, confirmation (AID 1483); conditions: compound autofluorescence 488/530 nm, at 6.6 µM, stronger effect = higher value
Summary of the method: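 System: drug-resistant CCRF-Adr cells; quantity: 3 million cells/mL final; probe or stimulus: no JC-1 substrate added, compound fluorescence only; dosing: one dose, 6.6 µM; timing: 10 min rotation at 25 °C; benchmarks: DMSO control wells; detection: flow cytometry, median green fluorescence at 530 ± 20 nm; read-out: compound-treated cell MFI minus DMSO-treated cell MFI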

Compound | fluorescence
Cc1c(CCOC(=O)CC23CC4CC(CC(C)(C4)C2)C3)sc[n+]1Cc1ccc([N+](=O)[O-])cc1 | -2.94
COc1ccc(-n2c(C)cc(C(=O)COC(=O)c3cc(OC)c(OC)cc3NC(=O)c3cccs3)c2C)cc1 | 2.26
Cc1ccc(OCC(O)CN2CCN(CC(O)COc3ccc(C)cc3Cl)CC2)c(Cl)c1 (stereo not drawn) | 22.4
C/C(=N\Nc1ncc(Cl)cc1Cl)c1ccc(S(=O)(=O)NCc2ccco2)cc1 | -2.49
CCN1/C(=C/c2ccc3ccc(C)cc3[n+]2CC)Sc2ccccc21 | 130 (active)
COc1cccc(NC(=O)c2ccc(Cn3cc([N+](=O)[O-])cn3)o2)c1 | 5.61
CCOC(=O)c1sc(NC(=O)CSc2nnc(-c3ccco3)o2)c(C(=O)OCC)c1C | 0.61
O=C(Cc1c[nH]c2ccccc12)N/N=C/c1cccc(F)c1 | 4.76
C=CCn1c(SCCOc2ccc(OC)cc2)nnc1C(NC(=O)c1ccc(OC)cc1)C(C)C (stereo not drawn) | 180 (active)
Cc1ccc(-n2c(SCC(=O)Nc3ncc(Cl)cc3Cl)nc3ccccc32)cc1 | -0.64
Cc1cccc2cc(CN(Cc3cccs3)C(c3nnnn3C3CCCC3)C(C)C)c(=O)[nH]c12 (stereo not drawn) | -4.84
COc1ccc(C)cc1NC(=O)C(Sc1ccccc1)c1ccccc1 (stereo not drawn) | -2.64
CCOCC(=O)Nc1sc2c(c1C(=O)OCC)CCCC2 | 0.31
